Marks after values point to notes of the source that are not given here.
Experiments:
[1] = subcutaneously injected; cited from earlier work
NEFA = assay: Non-esterified fatty acid; format: in vivo, human; details: for Mean NEFA concentration after subsequent increase / Time of lowest mean NEFA concentration: 0.2 U/kg s.c. before standardized meal; for Mean NEFA concentration after subsequent increase: after the nadir, within 6-h period; for Time of lowest mean NEFA concentration / Mean NEFA concentration at start (before decrease): obese T2DM; for Mean NEFA concentration at start (before decrease): baseline
In short: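 Obese T2DM adults (n = 30) fasted 12 h with oral agents withheld. In a randomized two-way crossover with a 7-day washout, they received 0.2 U/kg s.c. of test insulin analogue within 2 min before a 692-kcal meal (54% carbohydrate, 17% protein, 28% lipid) eaten within 30 min. Plasma NEFA was sampled from −20 min to 6 h by validated kit; mean profiles.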

[2] = test system: obese subjects with type 2 diabetes; assay: Hypoglycaemia and adverse events; format: in vivo, human; details: for Severe hypoglycaemia / Subjects with hypoglycaemia with blood glucose below 56 mg/dl / Subjects with an episode of hypoglycaemia 3–6 h after insulin administration: 0.2 U/kg s.c.; for Subjects with an episode of hypoglycaemia 3–6 h after insulin administration: blood glucose <70 mg/dl
[3] = Serum insulin analogue concentrations after subcutaneous bolus; format: in vivo, human; details: n = 30; for Time to fraction of total insulin AUC (10%) / Time to fraction of total insulin AUC (20%) / Tmax (time to peak insulin concentration) / Insulin AUC0–1 h/AUC0–6 h, geometric mean / Insulin AUC0–2 h/AUC0–6 h, arithmetic mean (value in brackets) / Insulin AUC0–2 h/AUC0–6 h, geometric mean / Insulin AUC0–4 h/AUC0–6 h, arithmetic mean (value in brackets) / Insulin AUC0–4 h/AUC0–6 h, geometric mean: 0.2 U/kg s.c. before standardized meal, obese T2DM; for Time to fraction of total insulin AUC (10%) / Time to fraction of total insulin AUC (20%) / Tmax (time to peak insulin concentration): median; for Insulin AUC0–1 h/AUC0–6 h, geometric mean / Insulin AUC0–2 h/AUC0–6 h, arithmetic mean (value in brackets) / Insulin AUC0–2 h/AUC0–6 h, geometric mean / Insulin AUC0–4 h/AUC0–6 h, arithmetic mean (value in brackets) / Insulin AUC0–4 h/AUC0–6 h, geometric mean: serum analogue
In short: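 Same crossover and 0.2 U/kg s.c. premeal dosing in obese T2DM (n = 30). Serum test insulin analogue was measured by an analogue-specific kit at a central laboratory over 6 h. Non-compartmental analysis gave Cmax, Tmax and linear-trapezoidal AUC fractions. Ratios with 90% CI used ANOVA on ln-transformed data; times used Hodges–Lehmann 90% CI for median differences.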

[4] = test system: obese subjects with type 2 diabetes; assay: Postprandial plasma glucose after a standardized test meal; format: in vivo, human; details: n = 30; for Time to 10% of total glucose AUC / Time to 20% of total glucose AUC / Time to ΔGLUmax: 0.2 U/kg s.c. before standardized meal, obese T2DM, median
In short: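 Same crossover, fasting, 0.2 U/kg s.c. premeal dosing and standardized 692-kcal meal. Plasma glucose was sampled at −20, −10 and 0 min, every 10 min to 2 h, then every 15 min to 6 h. AUCs used the linear trapezoidal rule; incremental AUCs and GLUmax used ANOVA (subject, treatment, sequence, period). Ratio 90% CIs used Fieller's theorem on untransformed data; times used Wilcoxon with Hodges–Lehmann 90% CI.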

[5] = point estimate (90% CI), Hodges and Lehmann method
[6] = point estimate (90% CI), ln-transformed data
[7] = point estimate (90% CI), Fieller's Theorem, untransformed data

In the case of regular human insulin [RHI], the Duration of action [1] is listed as greater than 8 h and the “Time of peak effect after dosing” value [1] is listed as 3 h.

For insulin aspart, the “Mean NEFA concentration after subsequent increase” value (NEFA) was 0.31 mmol/L, the “Time of lowest mean NEFA concentration” value (NEFA) was 120 min and the “Mean NEFA concentration at start (before decrease)” value (NEFA) was 0.51 mmol/L. The Severe hypoglycaemia [2] was “no cases of severe hypoglycaemia requiring intervention”, the “Subjects with hypoglycaemia with blood glucose below 56 mg/dl” value [2] was “eight” and the “Subjects with an episode of hypoglycaemia 3–6 h after insulin administration” value [2] was 15 subjects. For the same substance, the “Time of the remaining hypoglycaemia episodes after administration” value ([2]; episodes outside 3–6 h, one value per episode) was 60 min, the “Time to fraction of total insulin AUC (10%)” value [3] was 60.5 ^† min and the “Time to fraction of total insulin AUC (20%)” value [3] was 91.0 ^† min. The “Tmax (time to peak insulin concentration)” value [3] was 93.0 ^† min, the “Insulin AUC0–1 h/AUC0–6 h, geometric mean” value [3] was 11% and the “Insulin AUC0–2 h/AUC0–6 h, arithmetic mean (value in brackets)” value [3] was 3.6%. For the same substance, the “Insulin AUC0–2 h/AUC0–6 h, geometric mean” value [3] was 35%, the “Insulin AUC0–4 h/AUC0–6 h, arithmetic mean (value in brackets)” value [3] was 4.3% and the “Insulin AUC0–4 h/AUC0–6 h, geometric mean” value [3] was 77%. For the same substance, the “Time to 10% of total glucose AUC” value [4] was 40.0 ^† min, the “Time to 20% of total glucose AUC” value [4] was 65.0 ^† min and the “Time to ΔGLUmax” value [4] was 59.5 ^† min.

With insulin glulisine the “Mean NEFA concentration after subsequent increase” value (NEFA) was 0.32 mmol/L, the “Time of lowest mean NEFA concentration” value (NEFA) was 180 min and the “Mean NEFA concentration at start (before decrease)” value (NEFA) was 0.50 mmol/L. For the same substance, the Severe hypoglycaemia [2] was “no cases of severe hypoglycaemia requiring intervention”, the “Subjects with hypoglycaemia with blood glucose below 56 mg/dl” value [2] was “Five” and the “Subjects with an episode of hypoglycaemia 3–6 h after insulin administration” value [2] was 10 subjects. The “Time to fraction of total insulin AUC (10%)” value [3] was 60.0 ^† min, the “Time to fraction of total insulin AUC (20%)” value [3] was 90.0 ^† min and the “Tmax (time to peak insulin concentration)” value [3] was 120.0 ^† min. For the same substance, the “Tmax, median difference glulisine vs aspart” value [3, 5] was 17 min, the “Insulin AUC0–1 h/AUC0–6 h, mean ratio glulisine/aspart” value [3, 6] was 127% (106–152) and the “Insulin AUC0–2 h/AUC0–6 h, mean ratio glulisine/aspart” value [3, 6] was 103% (95–110). For the same substance, the “Insulin AUC0–4 h/AUC0–6 h, mean ratio glulisine/aspart” value [3, 6] was 101% (99–103), the “Insulin AUC0–1 h/AUC0–6 h, geometric mean” value [3] was 14% and the “Insulin AUC0–2 h/AUC0–6 h, arithmetic mean (value in brackets)” value [3] was 3.6%. The “Insulin AUC0–2 h/AUC0–6 h, geometric mean” value [3] was 36%, the “Insulin AUC0–4 h/AUC0–6 h, arithmetic mean (value in brackets)” value [3] was 4.3% and the “Insulin AUC0–4 h/AUC0–6 h, geometric mean” value [3] was 78%. The “Time to 10% of total glucose AUC” value [4] was 40.0 ^† min, the “Time to 20% of total glucose AUC” value [4] was 67.5 ^† min and the “Time to ΔGLUmax” value [4] was 60.0 ^† min. The “GLUmax, mean ratio glulisine/aspart” value [4, 7] was 94% (90–99), the “Glucose AUC0–1 h, mean ratio glulisine/aspart” value [4, 7] was 94% (90–99) and the “Glucose AUC0–1 h/AUC0–6 h, mean ratio glulisine/aspart” value [4, 7] was 95% (92–99). For the same substance, the “Glucose AUC0–2 h/AUC0–6 h, mean ratio glulisine/aspart” value [4, 7] was 96% (94–99), the “Glucose AUC0–4 h/AUC0–6 h, mean ratio glulisine/aspart” value [4, 7] was 99% (97–100) and the “Glucose AUC0–6 h, mean ratio glulisine/aspart” value [4, 7] was 98% (95–104). The “ΔGLUmax, mean ratio glulisine/aspart” value [4, 7] was 81% (70–100), the “Time to 10% of total glucose AUC, median difference glulisine vs aspart” value [4, 5] was -2 min and the “Time to 20% of total glucose AUC, median difference glulisine vs aspart” value [4, 5] was 0 (−4 to 3) min. For the same substance, the “Time to ΔGLUmax, median difference glulisine vs aspart” value [4, 5] was -5 min and the “GLUmax, mean difference glulisine vs aspart” value ([4]; point estimate (90% CI), analysis of variance, untransformed data) was -11 mg/dL.

From PMC3132447 (Diabetes, Obesity & Metabolism, 2011)
